Results pooled from the literature.
Effect on: cell growth or viability

CC(C)C[C@@H](C=O)NC(=O)[C@H](CC(C)C)NC(=O)[C@H](CC(C)C)NC(=O)OCc1ccccc1 has a CC50 of under 0.15 µM (Caco-2; neutral red; 48 h).
The cell death of CC=C1[C@H]2C=C(C)C[C@]1(N)c1cc(CC)c(=O)[nH]c1C2 is reported as 2.2% (IMR-90; MTT; 100 µM; 24 h).
O=c1c(O[C@@H]2O[C@H](CO)[C@@H](O)[C@H](O)[C@H]2O)c(-c2ccc(O)cc2)oc2cc(O)cc(O)c12 gave an IC50 of 48.8 µM (RD; WST-1).
The CC50 of Nc1nc(F)nc2c1ncn2[C@@H]1O[C@H](COP(=O)(O)O)[C@@H](O)[C@@H]1O is reported as 60.6 µM (LLC-MK2; 5 days).
COc1ccc(C[C@H](NC(=O)[C@H](C)NC(=O)CN2CCOCC2)C(=O)N[C@@H](Cc2ccccc2)C(=O)C(=O)Nc2ccccc2)cc1 has a CC50 of 16.2 µM (Caco-2; ATP luminescence; 48 h).
Nc1nc(F)nc2c1ncn2[C@@H]1O[C@H](CO)[C@@H](O)[C@@H]1O gave a CC50 of 54.1 µM (LLC-MK2; 5 days).
CC(C)(C)NC(=O)N[C@H](C(=O)N1C[C@H]2[C@@H]([C@H]1C(=O)NC(CC1CCC1)C(=O)C(N)=O)C2(C)C)C(C)(C)C (some centres unmarked) has a CC50 of over 100 µM (Caco-2; neutral red; 48 h).
CC=C1[C@H]2C=C(C)C[C@]1(N(C)C)c1ccc(OC)nc1C2 gave a cell death of 5.5% (IMR-90; MTT; 100 µM; 24 h).
